Measured values published in ChEMBL document CHEMBL1151764, “Search for inhibitors of bacterial and human protein kinases among derivatives of diazepines[1,4] annelated with maleimide and indole cycles” (J Med Chem, 2008).

Columns and labels:
Streptomyces coelicolor [1] = test: Inhibition of aph8-induced kanamycin phosphorylation in Streptomyces coelicolor cell lysate assessed as [32Pi] incorporation into kanamycin at 10 uM by microplate scintillation counter relative to control; parameters: scale not given: the % may be the effect or the level left
Streptomyces lividans [2] = test: Inhibition of aph8 positive Streptomyces lividans at 50 uM after 20 hrs by paper disk method; format: functional; settings: read-out: IZ
Summary of the method: (§1)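 Test culture was Streptomyces lividans carrying plasmid pSU23 with the aphVIII gene, whose kanamycin-inactivating activity depends on Ser/Thr kinase phosphorylation. Paper disks (7 mm) held kanamycin (5 µg/disk) plus test compound at subtoxic amounts, about half the minimal growth-inhibitory dose. Disks went on plates of log-phase cells at 28 °C for 20 h. Read-out was lysis zone diameter.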

Streptomyces lividans [3] = test: Inhibition of aph8 positive Streptomyces lividans at 10 uM after 20 hrs by paper disk method; format: functional; settings: read-out: IZ; summary of the method: as §1
Streptomyces lividans [4] = test: Inhibition of aph8 positive Streptomyces lividans at 5 uM after 20 hrs by paper disk method; format: functional; settings: read-out: IZ; summary of the method: as §1
Streptomyces lividans [5] = test: Inhibition of aph8 positive Streptomyces lividans at 25 uM after 20 hrs by paper disk method; format: functional; settings: read-out: IZ; summary of the method: as §1
Streptomyces lividans [6] = test: Inhibition of aph8 positive Streptomyces lividans at 100 uM after 20 hrs by paper disk method; format: functional; settings: read-out: IZ; summary of the method: as §1
Streptomyces lividans [7] = test: Inhibition of aph8 positive Streptomyces lividans at 150 uM after 20 hrs by paper disk method; format: functional; settings: read-out: IZ; summary of the method: as §1
Streptomyces lividans [8] = test: Inhibition of aph8 positive Streptomyces lividans at 1200 uM after 20 hrs by paper disk method; format: functional; settings: read-out: IZ; summary of the method: as §1
Streptomyces lividans [9] = test: Inhibition of aph8 positive Streptomyces lividans at 300 uM after 20 hrs by paper disk method; format: functional; settings: read-out: IZ; summary of the method: as §1
Streptomyces lividans [10] = test: Inhibition of aph8 positive Streptomyces lividans at 600 uM after 20 hrs by paper disk method; format: functional; settings: read-out: IZ; summary of the method: as §1
Streptomyces coelicolor [11] = test: Inhibition of Ca(2+))/phosphatidylserine/diacylglycerol-dependent aph8 phosphorylation in Streptomyces coelicolor cell lysate assessed as [32Pi] incorporation into aph8 at 500 nM by microplate scintillation counter relative to control; parameters: scale not given: the % may be the effect or the level left
Summary of the method: (§2)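 Radiometric in vitro assay of actinobacterial protein kinases. Kinases incubated under standard conditions with [γ-³²P]ATP and aphVIII as substrate, with or without modulators or inhibitors. Read-out was incorporation of the γ-phosphoryl residue into aphVIII.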

Streptomyces lividans [12] = test: Inhibition of aph8 positive Streptomyces lividans at 75 uM after 20 hrs by paper disk method; format: functional; settings: read-out: IZ; summary of the method: as §1
[13] = target: Cyclin-dependent kinase 4/cyclin D1 (Homo sapiens, UniProt P11802); test: Inhibition of human CDK4/CycD1; format: protein-complex assay
[14] = target: Hepatocyte growth factor receptor (Homo sapiens, UniProt P08581); test: Inhibition of human MET
Insulin receptor = Insulin receptor (Homo sapiens, UniProt P06213); test: Inhibition of human INSR
[15] = target: Serine/threonine-protein kinase B-raf (Homo sapiens, UniProt P15056, V600E); test: Inhibition of human B-RAF-V600E mutant
[16] = target: Cyclin-dependent kinase 2 (Homo sapiens, UniProt P24941); test: Inhibition of human CDK2/CycA
[17] = target: Vascular endothelial growth factor receptor 3 (Homo sapiens, UniProt P35916); test: Inhibition of human VEGFR3
[18] = target: Vascular endothelial growth factor receptor 2 (Homo sapiens, UniProt P35968); test: Inhibition of human VEGFR2
[19] = target: Epidermal growth factor receptor (Homo sapiens, UniProt P00533); test: Inhibition of human EGFR
[20] = target: Insulin-like growth factor 1 receptor (Homo sapiens, UniProt P08069); test: Inhibition of human IGF1R
Angiopoietin-1 receptor = Angiopoietin-1 receptor (Homo sapiens, UniProt Q02763); test: Inhibition of human TIE2
Streptomyces coelicolor [21] = test: Inhibition of aph8 phosphorylation in Streptomyces coelicolor cell lysate assessed as [32Pi] incorporation into aph8 at 500 nM by microplate scintillation counter relative to control; parameters: scale not given: the % may be the effect or the level left; summary of the method: as §2
[22] = target: T1, NUAK family SNF1-like kinase 1 (Homo sapiens, UniProt O60285); test: Inhibition of human ARK5
T1 sequence (O60285 whole entry): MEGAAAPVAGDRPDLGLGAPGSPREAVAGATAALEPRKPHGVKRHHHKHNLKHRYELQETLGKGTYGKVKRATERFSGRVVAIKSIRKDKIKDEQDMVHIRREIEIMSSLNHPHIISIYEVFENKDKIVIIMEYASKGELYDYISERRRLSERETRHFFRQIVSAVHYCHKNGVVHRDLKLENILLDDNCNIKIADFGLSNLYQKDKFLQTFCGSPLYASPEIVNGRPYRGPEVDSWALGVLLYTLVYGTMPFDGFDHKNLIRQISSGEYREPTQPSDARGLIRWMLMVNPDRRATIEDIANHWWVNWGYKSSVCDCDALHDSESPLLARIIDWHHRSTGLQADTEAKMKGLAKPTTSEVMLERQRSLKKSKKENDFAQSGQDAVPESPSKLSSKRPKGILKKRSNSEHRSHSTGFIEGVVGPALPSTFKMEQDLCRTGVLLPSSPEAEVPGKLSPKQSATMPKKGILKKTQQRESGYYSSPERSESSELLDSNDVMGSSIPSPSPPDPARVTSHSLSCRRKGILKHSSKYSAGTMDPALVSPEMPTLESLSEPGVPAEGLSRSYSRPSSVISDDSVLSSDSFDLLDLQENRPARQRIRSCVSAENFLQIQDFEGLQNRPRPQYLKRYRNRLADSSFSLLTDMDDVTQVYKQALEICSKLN

Ephrin type-B receptor 4 = target: T2, Ephrin type-B receptor 4 (Homo sapiens, UniProt P54760); test: Inhibition of human EPHB4
T2 sequence (P54760 whole entry): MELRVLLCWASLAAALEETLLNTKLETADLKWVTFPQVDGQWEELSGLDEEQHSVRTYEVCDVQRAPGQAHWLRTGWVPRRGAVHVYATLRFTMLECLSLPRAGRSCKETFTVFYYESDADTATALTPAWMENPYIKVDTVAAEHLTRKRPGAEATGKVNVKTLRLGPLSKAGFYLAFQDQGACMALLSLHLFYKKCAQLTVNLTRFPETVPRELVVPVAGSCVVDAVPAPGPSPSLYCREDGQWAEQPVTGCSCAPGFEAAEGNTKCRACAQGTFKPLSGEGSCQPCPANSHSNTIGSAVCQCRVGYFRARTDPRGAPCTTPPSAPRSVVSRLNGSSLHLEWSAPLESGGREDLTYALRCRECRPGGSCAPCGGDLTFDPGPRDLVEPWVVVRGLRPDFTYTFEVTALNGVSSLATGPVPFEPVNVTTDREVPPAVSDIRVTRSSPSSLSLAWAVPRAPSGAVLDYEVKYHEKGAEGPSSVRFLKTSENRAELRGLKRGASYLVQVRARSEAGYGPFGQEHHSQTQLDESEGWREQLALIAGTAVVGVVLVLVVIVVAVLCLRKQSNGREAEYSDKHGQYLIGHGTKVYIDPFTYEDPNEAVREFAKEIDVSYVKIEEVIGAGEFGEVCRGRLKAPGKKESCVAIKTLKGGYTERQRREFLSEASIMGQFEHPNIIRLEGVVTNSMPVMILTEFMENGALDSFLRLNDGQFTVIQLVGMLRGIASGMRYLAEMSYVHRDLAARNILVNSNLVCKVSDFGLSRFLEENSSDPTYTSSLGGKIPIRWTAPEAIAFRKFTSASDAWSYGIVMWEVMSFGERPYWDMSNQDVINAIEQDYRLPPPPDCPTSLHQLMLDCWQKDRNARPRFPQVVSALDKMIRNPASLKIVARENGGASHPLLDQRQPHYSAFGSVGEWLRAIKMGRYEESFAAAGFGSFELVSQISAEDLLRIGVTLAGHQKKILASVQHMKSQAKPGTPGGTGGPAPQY

[23] = target: Platelet-derived growth factor receptor beta (Homo sapiens, UniProt P09619); test: Inhibition of human PDGFRbeta

Chain of Cyclin-dependent kinase 4/cyclin D1 (P11802 whole entry): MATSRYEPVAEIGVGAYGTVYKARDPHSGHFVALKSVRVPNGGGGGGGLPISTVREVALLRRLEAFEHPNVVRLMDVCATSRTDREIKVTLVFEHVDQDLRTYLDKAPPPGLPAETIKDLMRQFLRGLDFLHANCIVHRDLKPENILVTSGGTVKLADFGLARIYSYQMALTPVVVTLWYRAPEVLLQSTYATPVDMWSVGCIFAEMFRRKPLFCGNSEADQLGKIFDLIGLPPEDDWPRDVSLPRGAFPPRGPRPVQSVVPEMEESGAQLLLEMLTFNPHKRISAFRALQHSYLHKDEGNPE
Chain of Cyclin-dependent kinase 4/cyclin D1 (P24385 whole entry, further chain): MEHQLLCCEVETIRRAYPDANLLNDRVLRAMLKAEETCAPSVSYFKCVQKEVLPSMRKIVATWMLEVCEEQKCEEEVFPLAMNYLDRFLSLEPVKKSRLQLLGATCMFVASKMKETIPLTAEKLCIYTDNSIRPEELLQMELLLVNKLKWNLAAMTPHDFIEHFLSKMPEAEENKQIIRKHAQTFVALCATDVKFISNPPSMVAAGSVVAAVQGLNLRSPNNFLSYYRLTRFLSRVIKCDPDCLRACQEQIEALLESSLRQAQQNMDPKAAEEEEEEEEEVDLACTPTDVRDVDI
Chain of Insulin receptor (P06213 28-758 limits assumed): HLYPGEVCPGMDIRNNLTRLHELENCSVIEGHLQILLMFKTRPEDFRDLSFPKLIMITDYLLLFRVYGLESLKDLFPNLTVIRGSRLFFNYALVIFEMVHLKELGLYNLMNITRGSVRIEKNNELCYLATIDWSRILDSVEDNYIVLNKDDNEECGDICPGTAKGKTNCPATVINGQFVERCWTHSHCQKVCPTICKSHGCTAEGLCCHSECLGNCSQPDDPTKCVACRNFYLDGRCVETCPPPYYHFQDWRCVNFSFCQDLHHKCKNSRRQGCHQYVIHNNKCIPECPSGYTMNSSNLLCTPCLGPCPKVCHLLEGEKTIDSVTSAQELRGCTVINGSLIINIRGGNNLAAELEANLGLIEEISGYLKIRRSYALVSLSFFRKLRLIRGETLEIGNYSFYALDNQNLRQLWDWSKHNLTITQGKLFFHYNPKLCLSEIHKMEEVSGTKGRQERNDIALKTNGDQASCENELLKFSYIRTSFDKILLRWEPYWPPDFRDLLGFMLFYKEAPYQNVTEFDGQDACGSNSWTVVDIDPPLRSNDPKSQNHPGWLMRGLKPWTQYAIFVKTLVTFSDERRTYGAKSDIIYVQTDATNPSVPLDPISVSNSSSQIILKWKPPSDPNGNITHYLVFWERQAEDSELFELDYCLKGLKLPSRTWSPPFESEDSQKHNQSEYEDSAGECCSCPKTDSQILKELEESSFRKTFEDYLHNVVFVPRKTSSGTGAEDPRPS
Chain of Insulin receptor (P06213 763-1382 limits assumed): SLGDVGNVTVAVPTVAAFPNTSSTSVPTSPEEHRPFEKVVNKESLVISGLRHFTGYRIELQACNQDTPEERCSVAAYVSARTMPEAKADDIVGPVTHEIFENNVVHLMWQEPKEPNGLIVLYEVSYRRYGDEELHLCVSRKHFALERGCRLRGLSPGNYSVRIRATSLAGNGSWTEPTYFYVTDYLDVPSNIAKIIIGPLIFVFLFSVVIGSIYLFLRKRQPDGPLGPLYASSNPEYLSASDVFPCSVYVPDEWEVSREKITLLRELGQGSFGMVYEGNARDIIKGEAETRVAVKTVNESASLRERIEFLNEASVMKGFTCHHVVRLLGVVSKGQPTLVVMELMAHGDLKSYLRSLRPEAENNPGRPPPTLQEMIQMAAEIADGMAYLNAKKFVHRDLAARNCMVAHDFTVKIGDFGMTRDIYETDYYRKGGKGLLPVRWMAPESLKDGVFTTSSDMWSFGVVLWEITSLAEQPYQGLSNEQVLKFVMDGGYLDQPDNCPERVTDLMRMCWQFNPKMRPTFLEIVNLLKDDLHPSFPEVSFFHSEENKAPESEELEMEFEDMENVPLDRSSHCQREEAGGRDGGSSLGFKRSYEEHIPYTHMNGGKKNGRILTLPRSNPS
Chain of Epidermal growth factor receptor (P00533 whole entry): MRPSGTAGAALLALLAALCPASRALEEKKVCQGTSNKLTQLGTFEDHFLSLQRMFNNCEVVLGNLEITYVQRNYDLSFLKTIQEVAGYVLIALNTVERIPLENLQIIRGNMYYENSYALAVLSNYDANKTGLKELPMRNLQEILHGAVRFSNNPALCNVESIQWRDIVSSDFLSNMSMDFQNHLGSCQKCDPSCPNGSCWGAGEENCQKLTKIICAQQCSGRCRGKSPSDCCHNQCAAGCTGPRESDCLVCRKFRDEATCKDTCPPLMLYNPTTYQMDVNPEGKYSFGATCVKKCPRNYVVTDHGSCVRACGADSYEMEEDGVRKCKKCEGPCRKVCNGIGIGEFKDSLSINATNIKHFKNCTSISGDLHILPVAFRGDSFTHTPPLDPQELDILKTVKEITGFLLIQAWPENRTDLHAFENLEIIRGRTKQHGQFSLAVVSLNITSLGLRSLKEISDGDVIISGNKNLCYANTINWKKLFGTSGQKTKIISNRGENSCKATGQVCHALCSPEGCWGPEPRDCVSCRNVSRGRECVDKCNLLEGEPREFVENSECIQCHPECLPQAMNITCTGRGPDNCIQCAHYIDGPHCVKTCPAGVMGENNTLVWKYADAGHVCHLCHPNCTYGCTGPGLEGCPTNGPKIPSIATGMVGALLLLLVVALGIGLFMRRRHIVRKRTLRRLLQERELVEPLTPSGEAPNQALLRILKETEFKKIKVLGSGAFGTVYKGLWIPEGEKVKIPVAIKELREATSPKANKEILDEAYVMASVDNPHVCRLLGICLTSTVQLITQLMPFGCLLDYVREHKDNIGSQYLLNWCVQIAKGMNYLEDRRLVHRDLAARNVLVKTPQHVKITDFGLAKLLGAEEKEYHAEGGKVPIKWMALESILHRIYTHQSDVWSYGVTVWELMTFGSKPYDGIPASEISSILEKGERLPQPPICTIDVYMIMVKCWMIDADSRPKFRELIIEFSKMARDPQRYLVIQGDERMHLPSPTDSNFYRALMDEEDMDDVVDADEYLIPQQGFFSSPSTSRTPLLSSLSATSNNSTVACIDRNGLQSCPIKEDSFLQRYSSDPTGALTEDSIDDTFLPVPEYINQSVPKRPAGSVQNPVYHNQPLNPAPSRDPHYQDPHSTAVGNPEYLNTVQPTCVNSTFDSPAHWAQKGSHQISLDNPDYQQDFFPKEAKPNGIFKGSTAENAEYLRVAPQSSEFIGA
Chain of Hepatocyte growth factor receptor (P08581 whole entry): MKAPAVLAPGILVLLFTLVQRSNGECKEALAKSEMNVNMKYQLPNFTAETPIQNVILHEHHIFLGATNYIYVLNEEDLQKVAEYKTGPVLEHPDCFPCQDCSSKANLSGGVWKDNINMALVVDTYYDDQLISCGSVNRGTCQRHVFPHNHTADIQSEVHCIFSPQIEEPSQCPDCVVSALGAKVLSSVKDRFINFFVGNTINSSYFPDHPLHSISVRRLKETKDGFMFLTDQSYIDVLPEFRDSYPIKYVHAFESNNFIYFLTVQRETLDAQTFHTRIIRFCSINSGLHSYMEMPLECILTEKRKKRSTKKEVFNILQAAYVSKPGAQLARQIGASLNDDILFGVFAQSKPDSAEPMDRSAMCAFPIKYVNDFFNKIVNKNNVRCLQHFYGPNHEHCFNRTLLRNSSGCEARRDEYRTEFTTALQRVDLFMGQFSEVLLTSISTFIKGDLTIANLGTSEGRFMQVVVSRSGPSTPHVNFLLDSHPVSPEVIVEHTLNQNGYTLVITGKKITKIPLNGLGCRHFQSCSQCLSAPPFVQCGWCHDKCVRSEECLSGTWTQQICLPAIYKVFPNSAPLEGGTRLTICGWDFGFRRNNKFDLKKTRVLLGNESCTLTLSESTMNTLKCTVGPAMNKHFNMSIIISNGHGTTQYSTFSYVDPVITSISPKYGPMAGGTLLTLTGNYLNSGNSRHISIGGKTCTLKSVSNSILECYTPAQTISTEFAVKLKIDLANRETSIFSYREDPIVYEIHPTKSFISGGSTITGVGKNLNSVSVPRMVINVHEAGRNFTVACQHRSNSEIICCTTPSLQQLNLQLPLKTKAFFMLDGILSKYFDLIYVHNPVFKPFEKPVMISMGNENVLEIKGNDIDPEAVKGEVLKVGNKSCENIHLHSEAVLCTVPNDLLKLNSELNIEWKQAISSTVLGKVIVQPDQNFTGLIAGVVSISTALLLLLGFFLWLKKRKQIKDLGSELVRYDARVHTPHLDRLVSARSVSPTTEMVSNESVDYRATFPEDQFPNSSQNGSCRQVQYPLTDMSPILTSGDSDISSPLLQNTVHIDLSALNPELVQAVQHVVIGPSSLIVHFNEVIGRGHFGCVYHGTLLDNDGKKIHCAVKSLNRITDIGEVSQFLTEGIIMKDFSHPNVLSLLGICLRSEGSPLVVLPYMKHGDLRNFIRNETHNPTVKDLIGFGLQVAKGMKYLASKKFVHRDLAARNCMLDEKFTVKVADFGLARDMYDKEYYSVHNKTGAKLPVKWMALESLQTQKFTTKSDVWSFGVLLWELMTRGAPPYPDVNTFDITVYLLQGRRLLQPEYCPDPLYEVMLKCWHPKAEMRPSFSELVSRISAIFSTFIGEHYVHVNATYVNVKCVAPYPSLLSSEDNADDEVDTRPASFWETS

What does the source list for `CCN(CC)Cc1cn2c3c(cccc13)C1Cc3ccccc3N1C1=C2C(=O)NC1=O` (configuration not stated)?
Activity (Streptomyces coelicolor [1]): 92%; zone of inhibition at 50 µM (Streptomyces lividans [2]): 9 mm; zone of inhibition at 10 µM (Streptomyces lividans [3]): 0 mm; zone of inhibition at 5 µM (Streptomyces lividans [4]): 0 mm; zone of inhibition at 25 µM (Streptomyces lividans [5]): 7.5 mm; zone of inhibition at 100 µM (Streptomyces lividans [6]): 12 mm

What does the source list for `CN(C)CCCn1cc(C2=C(c3c[nH]c4ccccc34)C(=O)NC2=O)c2ccccc21` [GF-109203]?
Activity (Streptomyces coelicolor [1]): 95%; zone of inhibition at 150 µM (Streptomyces lividans [7]): 0 mm; zone of inhibition at 1200 µM (Streptomyces lividans [8]): 10 mm; zone of inhibition at 300 µM (Streptomyces lividans [9]): 7.5 mm; zone of inhibition at 600 µM (Streptomyces lividans [10]): 9 mm; Activity (Streptomyces coelicolor [11]): 152%; zone of inhibition at 75 µM (Streptomyces lividans [12]): 0 mm

For `C=CCNC(=N)SCCCN1C(=O)C2=C(C1=O)n1ccc3cccc(c31)C1Cc3ccccc3N21` (configuration not stated), which IC50 [13] is on record?
Its IC50 is 6.9 µM.

For `CNC(=N)SCCCN1C(=O)C2=C(C1=O)n1ccc3cccc(c31)C1Cc3ccccc3N21` (configuration not stated), which IC50 [13] is on record?
Its IC50 is 5.7 µM.

And the IC50 [14]?
Its IC50 is 6.7 µM.

And the IC50 (Insulin receptor)?
Its IC50 is 5.1 µM.

And the IC50 [15]?
The IC50 was 8 µM.

What about the IC50 [16] of the same compound?
Its IC50 is 5.3 µM.

With `N=C(Nc1ccccc1)SCCCN1C(=O)C2=C(C1=O)n1ccc3cccc(c31)C1Cc3ccccc3N21` (configuration not stated) as the compound, how does the IC50 [13] read?
The IC50 was 7.9 µM.

What about the IC50 [17] of the same compound?
Its IC50 is 9.6 µM.

What about the IC50 [18] of the same compound?
Its IC50 is 4.3 µM.

What about the IC50 [16] of the same compound?
The IC50 was 5.1 µM.

And the IC50 [19]?
The IC50 was 9.5 µM.

What about the IC50 [20] of the same compound?
The IC50 was 2.3 µM.

What about the IC50 (Angiopoietin-1 receptor) of the same compound?
The IC50 was 8.9 µM.

Which Activity (Streptomyces coelicolor [21]) does the source give for `O=C(O)CN(CCOCCOCCN(CC(=O)O)CC(=O)O)CC(=O)O` here?
The Activity was 94%.

Which results are given for `CNC(=N)SCCCn1c(=O)c2c(c1=O)n1c3ccccc3cc1c1cccc3ccn2c31`?
IC50 [13]: 6.2 µM; IC50 [14]: 7.4 µM; IC50 (Insulin receptor): 6.3 µM; IC50 [22]: 9.7 µM; IC50 (Ephrin type-B receptor 4): 3.9 µM; IC50 [15]: 8.4 µM; IC50 [16]: 6.3 µM; IC50 [19]: 9.9 µM; IC50 [23]: 6.7 µM

Which IC50 [16] does the source give for `O=C1C2=C(C(=O)N1CCCSC1=NCCN1)n1ccc3cccc(c31)C1Cc3ccccc3N21` (configuration not stated) here?
Its IC50 is 7.7 µM.
